Measurements published in ChEMBL document CHEMBL4270543, “Synthesis and biological evaluation of (1-aryl-1H-pyrazol-4-yl) (3,4,5-trimethoxyphenyl)methanone derivatives as tubulin inhibitors” (Eur J Med Chem, 2018).
pIC50: −log10 of the molar value. Each block holds one compound with its values, some of them ahead of it. Activity calls are given as the source filed them. The rule behind the calls is not given here.

Legend:
A549 = assay: Antiproliferative activity against human A549 cells after 72 hrs by MTT assay; assay type: functional, cell-based; conditions: A549, 72 h
In short: (§1)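 Human tumour cells were exposed to the compound for 72 h, and growth was read by standard MTT assay. IC50 is the concentration giving 50% inhibition, taken as the average of three parallel experiments.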

SGC-7901 [1] = assay: Antiproliferative activity against human SGC7901 cells after 72 hrs by MTT assay; assay type: functional, cell-based; conditions: SGC-7901, 72 h; in short: as §1
HT-1080 = assay: Antiproliferative activity against human HT1080 cells after 72 hrs by MTT assay; assay type: functional, cell-based; conditions: HT-1080, 72 h; in short: as §1
Sus scrofa [2] = species on record: Sus scrofa; assay: Inhibition of porcine brain tubulin polymerization at 5 uM preincubated for 1 min followed by GTP addition measured at 1 min time interval for 90 mins by fluorescence assay
In short: (§2)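 Run with a commercial tubulin polymerization kit following the manufacturer's protocol. Tubulin was pre-incubated for 1 min with compound (2.5, 5, 10 or 20 µM) or DMSO vehicle, then GTP was added to start polymerization. Reactions were monitored at 37 °C.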

Sus scrofa [3] = species on record: Sus scrofa; assay: (§3) Inhibition of porcine brain tubulin polymerization preincubated for 1 min followed by GTP addition measured at 1 min time interval for 90 mins by fluorescence assay; in short: as §2
[4] = as §3; parameters: species or system Sus scrofa; in short: as §2
SGC-7901 [5] = assay: Cell cycle arrest in human SGC7901 cells assessed as accumulation at G2/M phase after 24 hrs by propidium iodide staining based flow cytometry; assay type: functional
In short: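 SGC-7901 cells were treated for 24 h with a vehicle control run in parallel. Cell-cycle phase distribution was obtained by flow cytometry, with G2/M accumulation as the read-out.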

Tubulin (Homo sapiens) = Tubulin (Homo sapiens) (UniProt P68371+Q9H4B7+P0DPH7+P68366+Q13509+Q71U36+P04350+Q3ZCM7+P07437+P68363+Q9BQE3+Q6PEY2+Q13885+Q9BVA1+Q9BUF5); assay: Inhibition of tubulin polymerization in human SGC7901 cells assessed as disruption of microtubule formation at 2 times antiproliferative IC50 after 24 hrs by DAPI staining based immunofluorescence microscopic method; assay type: cell-based
In short: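 SGC-7901 cells were treated for 24 h at 2-fold their antiproliferative IC50. Cells were stained with anti-α-tubulin-FITC antibody and then DAPI for DNA, and the microtubule network was examined by confocal microscopy.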

L929 = assay: Cytotoxicity against mouse L929 cells after 72 hrs by MTT assay; assay type: cell-based; conditions: L929, 72 h
SGC-7901 [6] = assay: Cell cycle arrest in human SGC7901 cells assessed as accumulation at G2/M phase at 27 to 108 nM after 24 hrs by propidium iodide staining based flow cytometry (reference value: 15%); assay type: functional
Sus scrofa [7] = species on record: Sus scrofa; assay: Inhibition of porcine brain tubulin polymerization at 2.5 uM preincubated for 1 min followed by GTP addition measured at 1 min time interval for 90 mins by fluorescence assay; in short: as §2

Structure (SMILES): COc1cc(C(=O)c2cnn(-c3cccc(Br)c3)c2N)cc(OC)c1OC
- pIC50 (A549): < 4.52
- pIC50 (SGC-7901 [1]): < 4.52
- pIC50 (HT-1080): < 4.52

Structure (SMILES): COc1cc(C(=O)c2cnn(-c3cc(C)cc(C)c3)c2N)cc(OC)c1OC
- pIC50 (A549): < 4.52
- pIC50 (SGC-7901 [1]): < 4.52
- pIC50 (HT-1080): < 4.52

Structure (SMILES): COc1ccc(-n2ncc(C(=O)c3cc(OC)c(OC)c(OC)c3)c2N)cc1
- pIC50 (A549): < 4.52
- pIC50 (SGC-7901 [1]): < 4.52
- pIC50 (HT-1080): < 4.52

Structure (SMILES): CC(=O)O[C@H]1C(=O)[C@@]2(C)[C@H]([C@H](OC(=O)c3ccccc3)[C@]3(O)C[C@H](OC(=O)[C@H](O)[C@@H](NC(=O)c4ccccc4)c4ccccc4)C(C)=C1C3(C)C)[C@]1(OC(C)=O)CO[C@@H]1C[C@@H]2O
- inhibition (Sus scrofa [2]): inactive

Structure (SMILES): COc1cc(C(=O)c2cnn(-c3ccc(Cl)cc3)c2N)cc(OC)c1OC
- pIC50 (A549): < 4.52
- pIC50 (SGC-7901 [1]): < 4.52
- pIC50 (HT-1080): < 4.52

Structure (SMILES): COc1cc(C(=O)c2cnn(-c3ccc(C(C)C)cc3)c2N)cc(OC)c1OC
- pIC50 (A549): < 4.52
- pIC50 (SGC-7901 [1]): < 4.52
- pIC50 (HT-1080): < 4.52

Structure (SMILES): COc1cc(C(=O)c2cnn(-c3cccc(Cl)c3)c2N)cc(OC)c1OC
- pIC50 (A549): < 4.52
- pIC50 (SGC-7901 [1]): < 4.52
- pIC50 (HT-1080): < 4.52

Structure (SMILES): COc1cc(C(=O)c2cnn(-c3ccccc3)c2N)cc(OC)c1OC
- pIC50 (A549): 4.95
- pIC50 (SGC-7901 [1]): 4.61
- pIC50 (HT-1080): 5.30

Structure (SMILES): CCc1ccc(-n2ncc(C(=O)c3cc(OC)c(OC)c(OC)c3)c2N)cc1
- pIC50 (A549): < 4.52
- pIC50 (SGC-7901 [1]): < 4.52
- pIC50 (HT-1080): < 4.52

Structure (SMILES): COc1cc(C(=O)c2cnn(-c3ccc(F)cc3)c2N)cc(OC)c1OC
- pIC50 (A549): < 4.52
- pIC50 (SGC-7901 [1]): < 4.52
- pIC50 (HT-1080): < 4.52

Structure (SMILES): COc1cc(C(=O)c2cnn(-c3ccc(C)cc3C)c2N)cc(OC)c1OC
- pIC50 (A549): < 4.52
- pIC50 (SGC-7901 [1]): < 4.52
- pIC50 (HT-1080): < 4.52

Structure (SMILES): COc1cc(C(=O)c2cnn(-c3ccccc3Cl)c2N)cc(OC)c1OC
- pIC50 (A549): < 4.52
- pIC50 (SGC-7901 [1]): < 4.52
- pIC50 (HT-1080): < 4.52

Structure (SMILES): COc1cc(C(=O)c2cnn(-c3cc(C)cc(C)c3)c2)cc(OC)c1OC
- pIC50 (A549): 5.64
- pIC50 (SGC-7901 [1]): 5.72
- pIC50 (HT-1080): 5.80

Structure (SMILES): COc1cc(C(=O)c2cnn(-c3cccc(Cl)c3C)c2N)cc(OC)c1OC
- pIC50 (A549): < 4.52
- pIC50 (SGC-7901 [1]): < 4.52
- pIC50 (HT-1080): < 4.52

Structure (SMILES): COc1cc(/C(=N\O)c2cnn(-c3ccc(C)cc3)c2)cc(OC)c1OC (mixture of isomers)
- pIC50 (A549): 6.85
- pIC50 (SGC-7901 [1]): 7.15
- pIC50 (HT-1080): 7.05
- pIC50 (L929): 4.02

Structure (SMILES): COc1cc(C(=O)c2csc(-c3ccccc3)n2)cc(OC)c1OC
- pIC50 (A549): 7.49
- pIC50 (SGC-7901 [1]): 7.64
- inhibition (Tubulin (Homo sapiens)): Active
- pIC50 (HT-1080): 7.57
- pIC50 (L929): 4.68
- inhibition (Sus scrofa [7]): Active

Structure (SMILES): COc1cc(C(=O)c2cnn(-c3ccc(C)cc3)c2N)cc(OC)c1OC
- pIC50 (A549): 4.69
- pIC50 (SGC-7901 [1]): 4.53
- pIC50 (HT-1080): < 4.52

Structure (SMILES): COc1cc(C(=O)c2cnn(-c3ccccc3Br)c2N)cc(OC)c1OC
- pIC50 (A549): < 4.52
- pIC50 (SGC-7901 [1]): < 4.52
- pIC50 (HT-1080): < 4.52

Structure (SMILES): COc1cc(C(=O)c2cnn(-c3cc(C)ccc3C)c2N)cc(OC)c1OC
- pIC50 (A549): < 4.52
- pIC50 (SGC-7901 [1]): < 4.52
- pIC50 (HT-1080): < 4.52

Second part, led by results:

- pIC50 (A549): 5.07
- pIC50 (SGC-7901 [1]): < 4.52
- pIC50 (HT-1080): 4.71
Structure (SMILES): COc1cc(C(=O)c2cnn(-c3ccccc3)c2)cc(OC)c1OC

- pIC50 (A549): 4.79
- pIC50 (SGC-7901 [1]): 5.11
- pIC50 (HT-1080): 5.51
Structure (SMILES): CCc1ccc(-n2cc(C(=O)c3cc(OC)c(OC)c(OC)c3)cn2)cc1

- pIC50 (A549): < 4.52
- pIC50 (SGC-7901 [1]): < 4.52
- pIC50 (HT-1080): < 4.52
Structure (SMILES): COc1cc(C(=O)c2cnn(-c3ccccc3C)c2)cc(OC)c1OC

- pIC50 (A549): < 4.52
- pIC50 (SGC-7901 [1]): < 4.52
- pIC50 (HT-1080): < 4.52
Structure (SMILES): COc1cc(C(=O)c2cnn(-c3cccc(Br)c3)c2)cc(OC)c1OC

- pIC50 (A549): 4.85
- pIC50 (SGC-7901 [1]): 5.19
- pIC50 (HT-1080): 5.55
Structure (SMILES): COc1cc(C(=O)c2cnn(-c3ccc(F)cc3)c2)cc(OC)c1OC

- pIC50 (A549): 4.73
- pIC50 (SGC-7901 [1]): 4.75
- pIC50 (HT-1080): < 4.52
Structure (SMILES): COc1ccc(-n2cc(C(=O)c3cc(OC)c(OC)c(OC)c3)cn2)cc1

- pIC50 (A549): < 4.52
- pIC50 (SGC-7901 [1]): < 4.52
- pIC50 (HT-1080): < 4.52
Structure (SMILES): COc1cc(C(=O)c2cnn(-c3ccccc3Cl)c2)cc(OC)c1OC

- pIC50 (A549): 6.96
- inhibition (Sus scrofa [3]): Dose-dependent effect
- pIC50 [4]: 5.04
- pIC50 (SGC-7901 [1]): 7.27
- inhibition (Tubulin (Homo sapiens)): Active
- pIC50 (HT-1080): 6.80
Structure (SMILES): COc1cc(C(=O)c2cnn(-c3ccc(C)cc3)c2)cc(OC)c1OC
- Activity (SGC-7901 [5]): Dose-dependent effect
- pIC50 (L929): 4.18
- Activity (SGC-7901 [6]): <=68%

- pIC50 (A549): < 4.52
- pIC50 (SGC-7901 [1]): < 4.52
- pIC50 (HT-1080): 4.77
Structure (SMILES): COc1cc(C(=O)c2cnn(-c3ccc(C(C)C)cc3)c2)cc(OC)c1OC

- pIC50 (A549): < 4.52
- pIC50 (SGC-7901 [1]): < 4.52
- pIC50 (HT-1080): < 4.52
Structure (SMILES): COc1cc(C(=O)c2cnn(-c3ccccc3Br)c2)cc(OC)c1OC

- pIC50 (A549): < 4.52
- pIC50 (SGC-7901 [1]): < 4.52
- pIC50 (HT-1080): 4.65
Structure (SMILES): COc1cc(C(=O)c2cnn(-c3ccc(C)cc3C)c2)cc(OC)c1OC

- pIC50 (A549): < 4.52
- pIC50 (SGC-7901 [1]): < 4.52
- pIC50 (HT-1080): < 4.52
Structure (SMILES): COc1cc(C(=O)c2cnn(-c3cccc(Cl)c3C)c2)cc(OC)c1OC

- pIC50 (A549): < 4.52
- pIC50 (SGC-7901 [1]): < 4.52
- pIC50 (HT-1080): < 4.52
Structure (SMILES): COc1cc(C(=O)c2cnn(-c3ccc(Cl)cc3)c2)cc(OC)c1OC

- pIC50 (A549): 5.59
- pIC50 (SGC-7901 [1]): 5.43
- pIC50 (HT-1080): 4.89
Structure (SMILES): COc1cc(C(=O)c2cnn(-c3cc(C)ccc3C)c2)cc(OC)c1OC

- pIC50 (A549): 4.69
- pIC50 (SGC-7901 [1]): 4.78
- pIC50 (HT-1080): 5.43
Structure (SMILES): COc1cc(C(=O)c2cnn(-c3cccc(Cl)c3)c2)cc(OC)c1OC

- pIC50 (A549): < 4.52
- pIC50 (SGC-7901 [1]): < 4.52
- pIC50 (HT-1080): < 4.52
Structure (SMILES): COc1cc(C(=O)c2cnn(-c3ccccc3C)c2N)cc(OC)c1OC
